Screening results: PubChem BioAssay, several laboratories
Only some compounds are listed: those with a hit (about 7.1% of all), similar ones and a draw of the others.
Cav32 inh: inhibitors of human Cav3.2 T-type calcium channel. Cav3.2-expressing cells, Fluo-4 calcium fluorescence FDSS; hits give low values. B-score at 10 µM. AID 449739. 100,000 compounds, 4% hits;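 active means single-dose well whose peak fluorescence ratio is a statistical outlier from its plate by either plate-standardised score or position-corrected B-score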
Target sequence (O95180 whole entry, looked up): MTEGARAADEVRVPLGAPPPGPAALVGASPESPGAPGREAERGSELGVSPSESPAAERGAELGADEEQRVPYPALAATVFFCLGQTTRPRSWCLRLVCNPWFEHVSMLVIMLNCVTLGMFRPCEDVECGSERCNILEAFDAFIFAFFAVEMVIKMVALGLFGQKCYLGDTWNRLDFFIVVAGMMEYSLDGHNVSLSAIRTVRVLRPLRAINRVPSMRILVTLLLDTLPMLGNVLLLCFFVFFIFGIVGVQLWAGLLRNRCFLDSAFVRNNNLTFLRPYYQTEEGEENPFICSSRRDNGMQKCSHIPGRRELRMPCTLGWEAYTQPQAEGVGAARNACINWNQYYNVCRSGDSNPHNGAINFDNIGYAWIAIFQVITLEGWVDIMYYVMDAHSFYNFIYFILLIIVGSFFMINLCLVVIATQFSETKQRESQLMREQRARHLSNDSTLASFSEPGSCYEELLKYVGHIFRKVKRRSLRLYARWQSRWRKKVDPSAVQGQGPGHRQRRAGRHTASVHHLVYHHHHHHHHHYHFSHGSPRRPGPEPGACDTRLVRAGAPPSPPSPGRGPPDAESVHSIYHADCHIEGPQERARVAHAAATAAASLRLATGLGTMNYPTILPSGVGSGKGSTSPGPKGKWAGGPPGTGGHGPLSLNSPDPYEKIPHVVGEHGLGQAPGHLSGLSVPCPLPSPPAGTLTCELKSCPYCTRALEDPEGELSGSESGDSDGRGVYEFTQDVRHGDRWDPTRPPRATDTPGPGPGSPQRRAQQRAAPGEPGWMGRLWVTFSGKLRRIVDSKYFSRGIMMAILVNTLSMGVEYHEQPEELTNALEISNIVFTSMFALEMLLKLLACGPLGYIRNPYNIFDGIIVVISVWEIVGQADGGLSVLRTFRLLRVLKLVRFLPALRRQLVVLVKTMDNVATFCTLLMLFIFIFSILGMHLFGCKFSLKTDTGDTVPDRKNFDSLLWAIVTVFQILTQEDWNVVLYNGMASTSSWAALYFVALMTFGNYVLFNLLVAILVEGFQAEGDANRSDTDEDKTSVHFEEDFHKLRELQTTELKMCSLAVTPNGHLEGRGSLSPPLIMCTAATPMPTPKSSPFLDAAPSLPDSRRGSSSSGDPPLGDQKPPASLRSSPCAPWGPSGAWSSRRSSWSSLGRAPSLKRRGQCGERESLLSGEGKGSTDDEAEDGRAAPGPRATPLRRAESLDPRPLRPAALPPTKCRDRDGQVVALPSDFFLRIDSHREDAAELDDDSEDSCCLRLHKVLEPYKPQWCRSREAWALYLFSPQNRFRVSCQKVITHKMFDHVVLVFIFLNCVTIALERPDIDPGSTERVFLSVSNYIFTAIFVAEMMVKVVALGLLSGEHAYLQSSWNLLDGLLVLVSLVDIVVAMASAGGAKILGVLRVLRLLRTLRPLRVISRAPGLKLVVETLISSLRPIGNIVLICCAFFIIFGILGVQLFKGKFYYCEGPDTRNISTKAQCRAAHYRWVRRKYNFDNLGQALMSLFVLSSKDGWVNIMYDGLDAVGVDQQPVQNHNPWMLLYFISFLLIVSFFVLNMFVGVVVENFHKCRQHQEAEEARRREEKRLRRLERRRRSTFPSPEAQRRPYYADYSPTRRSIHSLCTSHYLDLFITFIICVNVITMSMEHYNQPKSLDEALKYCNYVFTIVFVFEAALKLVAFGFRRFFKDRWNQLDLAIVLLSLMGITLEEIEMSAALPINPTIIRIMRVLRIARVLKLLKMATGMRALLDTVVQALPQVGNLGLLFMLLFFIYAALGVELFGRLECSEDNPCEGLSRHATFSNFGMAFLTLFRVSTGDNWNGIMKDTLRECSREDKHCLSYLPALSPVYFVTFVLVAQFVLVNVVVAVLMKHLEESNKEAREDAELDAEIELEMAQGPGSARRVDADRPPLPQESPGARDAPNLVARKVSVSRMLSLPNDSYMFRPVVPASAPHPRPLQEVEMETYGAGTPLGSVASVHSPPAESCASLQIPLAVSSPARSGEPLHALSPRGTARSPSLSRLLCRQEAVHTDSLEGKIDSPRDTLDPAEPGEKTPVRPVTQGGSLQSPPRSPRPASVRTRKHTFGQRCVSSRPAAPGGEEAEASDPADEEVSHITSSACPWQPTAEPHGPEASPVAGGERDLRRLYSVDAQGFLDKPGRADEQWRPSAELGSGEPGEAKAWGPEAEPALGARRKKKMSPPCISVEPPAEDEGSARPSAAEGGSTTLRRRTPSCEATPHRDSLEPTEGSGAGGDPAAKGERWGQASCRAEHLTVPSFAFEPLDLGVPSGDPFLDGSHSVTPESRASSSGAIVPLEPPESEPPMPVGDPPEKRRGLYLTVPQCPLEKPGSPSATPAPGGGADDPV
H69AR inhibit: growth inhibitors of human H69AR lung tumor cells; 85,000 compounds, 6% hits; H69AR lung tumor viability, ATP luminescence, 72 h; hits give low values; viability, % at 10 µM; AID 598;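 active means viability at or below 40%; inactive means viability above 40%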;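 further: multidrug resistant small cell line overexpressing MRP-1 efflux transporter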
HUVEC prolif 384: blocks proliferation of human endothelial cells; HUVEC proliferation, CellTiter-Glo luminescence, 72 h; hits give low values; 86,000 compounds, 1.1% hits; viability, % at 10 µM (by protocol);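 active means viability at or below 30%; inactive means viability above 30%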
Fibroblast inh: blocks proliferation of human lung fibroblasts | viability, % at 10 µM | 85,000 compounds, 1.1% hits | AID 719 | LL 47 human lung fibroblast viability, ATP luminescence; hits give low values;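 active means viability at or below 50% in the single dose screen; inactive means viability above 50%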;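 further: compound exposure lasted 72 h before the ATP readout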
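Test system: LL 47 human lung fibroblasts / Incubation: 72 h compound exposure at 37 °C after overnight plating / Technique: luminescent ATP detection, CellTiter-Glo / Compound dosing: 0.1% DMSO in all compound wells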
PTEN del growth: PTEN-deleted cell growth suppression; HCT116 PTEN-null viability, CellTiter-Glo, 60 h; hits give low values; 140,000 compounds, 1.2% hits; AID 827; viability, % at 10 µM;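 active means viability at or below a set limit, 4 SD under the median of all tested compounds, cut at about 3.7% in these data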;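 further: PTEN knockout HCT116 line with beta catenin targeted HCT116 as companion control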
HCT116 bCat-KO: beta-catenin-lacking colon tumor cell growth suppression. 140,000 compounds, 1.5% hits. AID 818. viability, % at 10 µM. HCT116 beta-catenin knockout viability, CellTiter-Glo, 60 h; hits give low values;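 active means viability at or under a set limit, the compound median less 4 SD, cut at about 6% in these data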
Large screens that a line does not name were inactive.

CCCOc1nc2c(c(=O)n(C)c(=O)n2C)n1Cc1cccc2ccccc12	none
Cc1cc(NC(=O)CCC(=O)N(Cc2cccs2)C(C(=O)NC2CCCC2)c2ccncc2)no1 (stereo not drawn)	none
CC1Cc2ccccc2N1C(=O)c1cc2c(=O)n3ccccc3nc2n1C (stereo not drawn)	H69AR inhibit 12.8
CC(C)(C)C1=C(C#N)C(c2cccnc2)C(C#N)=C(N)O1 (stereo not drawn)	none (no result: Cav32 inh, H69AR inhibit, HUVEC prolif 384, Fibroblast inh)
CCN(CC(=O)NCc1ccc(F)cc1)CC(O)COCc1cccc(OC)c1 (stereo not drawn)	none (no result: Fibroblast inh)
N#Cc1ccc(NC(=O)c2cc3cc4c5c(c3oc2=N)CCCN5CCC4)cc1	none (no result: Cav32 inh, PTEN del growth, HCT116 bCat-KO)
CCCCNC(=O)c1cc2nc3c(c(C(F)(F)F)n2n1)CCc1ccccc1-3	none (no result: H69AR inhibit, HUVEC prolif 384, Fibroblast inh)
CCOC(=O)c1oc2ccccc2c1NC(=O)c1cccc(OC)c1OC	H69AR inhibit 30
C/C(=N/NC(=O)CNC(=O)c1ccccn1)c1ccccc1	none (no result: Cav32 inh, H69AR inhibit, HUVEC prolif 384, Fibroblast inh)
CCOC(=O)C(C(=O)OCC)C(Nc1cccc(Br)c1)c1ccccc1 (stereo not drawn)	PTEN del growth 1.6, HCT116 bCat-KO 3.5 (no result: H69AR inhibit, HUVEC prolif 384, Fibroblast inh)
COC(=O)c1cc(C(=O)Nc2nnc(C3CC3)s2)cc([N+](=O)[O-])c1	none (no result: Cav32 inh, H69AR inhibit, HUVEC prolif 384, Fibroblast inh)
Cc1cc(C)c(C#N)c(SCc2c(F)cccc2[N+](=O)[O-])n1	none (no result: Cav32 inh, H69AR inhibit, HUVEC prolif 384, Fibroblast inh)
Cc1noc2ncnc(Oc3ccc(F)cc3)c12	none (no result: H69AR inhibit, HUVEC prolif 384, Fibroblast inh)
CCOC(=O)c1cnn(-c2ccccc2)c1-n1cccc1C(=O)C(=O)Nc1ccc(F)cc1	Cav32 inh -4.3 (no result: H69AR inhibit, HUVEC prolif 384, Fibroblast inh)
Cc1nc(NC2=NCN(CCc3ccccc3)CN2)nc2c(C)cccc12	H69AR inhibit 5.5, HUVEC prolif 384 1.7, Fibroblast inh 32.5 (no result: Cav32 inh, PTEN del growth, HCT116 bCat-KO)
O=C(Nc1ccccc1)c1ccc(-c2ccc(Br)cc2)o1	Cav32 inh -5.3
Cc1ccc(CC(=O)Nc2nc3ccccc3s2)cc1	Cav32 inh -6.7
Cc1ccc(C(C[N+](=O)[O-])c2c(-c3ccccc3O)[nH][nH]c2=O)cc1 (stereo not drawn)	PTEN del growth 3.6, HCT116 bCat-KO 3.5 (no result: Cav32 inh, H69AR inhibit, HUVEC prolif 384, Fibroblast inh)
O=C(OCn1nnc2ccccc2c1=O)C1COc2ccccc2O1 (stereo not drawn)	none
O=C(/C=C/c1ccc(OCc2ccccc2)c(OCc2ccccc2)c1)c1cccnc1	PTEN del growth 1.6, HCT116 bCat-KO 1.5 (no result: Cav32 inh, H69AR inhibit, HUVEC prolif 384, Fibroblast inh)
CCCC(C)NC(=O)c1nc(-c2ccccc2)n(-c2ccccc2)n1 (stereo not drawn)	Cav32 inh -4.9
Fc1ccc(Oc2nc(-c3ccccc3)nnc2C(F)(F)F)cc1	none (no result: H69AR inhibit, HUVEC prolif 384, Fibroblast inh)
Cc1cc(C)cc(Nc2cc(=O)n(C3CCCCC3)c(=O)[nH]2)c1	H69AR inhibit 39
Cc1cc(C(=O)OCC(=O)NCCCN2CCCC2=O)c2ccccc2n1	none (no result: PTEN del growth)
O=C(COc1ccccc1-c1ccccc1)NCc1cccc(Cl)c1	none (no result: Cav32 inh, H69AR inhibit, HUVEC prolif 384, Fibroblast inh)
COc1cccc(-c2nc(CS(=O)(=O)CC(=O)NCCCN3CCc4ccccc4C3)c(C)o2)c1	Cav32 inh -5.7
COc1ccc(C(=O)N2CCCC(c3nc(-c4cc(OC)c(OC)c(OC)c4)no3)C2)cc1 (stereo not drawn)	H69AR inhibit 34.9
Cc1cc(NC(=O)CN2CCN(c3ccccc3F)CC2)nc2c1c(=O)oc1ccccc12	H69AR inhibit 34 (no result: Cav32 inh, PTEN del growth, HCT116 bCat-KO)
CCCNC(=O)c1c(NC(=O)C2COc3ccccc3O2)sc2c1CCCC2 (stereo not drawn)	H69AR inhibit 29, Fibroblast inh 13
Cc1csc(NC(=O)c2nc(-c3ccccc3)n(-c3ccccc3)n2)n1	H69AR inhibit 26 (no result: Fibroblast inh)
Cc1ccc(NC(=O)Cn2c(-c3ccc(F)cc3)cnc2SCC(=O)Nc2c(C)cccc2C)cc1	none (no result: Cav32 inh, H69AR inhibit, HUVEC prolif 384, Fibroblast inh)
Cc1nc(C(=O)N(C)C)nn1-c1cc(Cl)cc(Cl)c1	none (no result: H69AR inhibit, HUVEC prolif 384, Fibroblast inh)
O=C(NCc1ccccc1)[C@@H]1C[C@H]1[C@@H](NP(=O)(c1ccccc1)c1ccccc1)c1ccccc1	none (no result: H69AR inhibit, HUVEC prolif 384, Fibroblast inh)
O=C(NCc1ccc2c(c1)OCO2)C1CCC(CNS(=O)(=O)c2cccc3nsnc23)CC1 (stereo not drawn)	Fibroblast inh 44
COC(=O)c1ccc(NC(=O)c2ccc(CN3CCOCC3)cc2)cc1	none
CC(=O)[C@H]1[C@@H]2C(=O)N(c3cccc(Cl)c3)C(=O)[C@@H]2[C@H]2c3ccccc3C=CN21	none
Cc1cccn2c(=O)c3cc(C(=O)N4c5ccccc5CC4C)n(C)c3nc12 (stereo not drawn)	none (no result: Cav32 inh)
COc1ccccc1NC(=O)c1ccc(-c2ccc(Br)cc2)o1	H69AR inhibit 19.0
CN1OC(c2ccccc2)=C(CO)C1c1ccccc1 (stereo not drawn)	none (no result: Cav32 inh, H69AR inhibit, HUVEC prolif 384, Fibroblast inh)
CCOC(=O)C1CCN(C(c2cc3ccc(C)cc3[nH]c2=O)c2nnnn2C2CCCCC2)CC1 (stereo not drawn)	none
CC(C)(C)OC(=O)N1CC=C2C(C#N)=C(N)C(C#N)(C#N)C(c3cccs3)C2C1 (stereo not drawn)	H69AR inhibit 23
CCn1ncc(/C=N/NC(=O)c2cc(Cl)ccc2OC)c1C	none (no result: Cav32 inh, H69AR inhibit, HUVEC prolif 384, Fibroblast inh)
O=C(N/N=C/c1ccc(Br)s1)c1c[nH]c2ccccc12	none (no result: Cav32 inh, H69AR inhibit, HUVEC prolif 384, Fibroblast inh)
Cc1ccc2c3c(c(SCC(=O)Nc4nonc4C)nc2c1)CCCC3	H69AR inhibit 16
O=C(NCCO)c1ccc2nc(-c3ccco3)c(-c3ccco3)nc2c1	none
CC1Cc2nc(SCC(=O)NCc3ccccc3)n(Cc3ccccc3)c(=O)c2S1 (stereo not drawn)	none
Cc1ccc(NCc2nnc(SCC(=O)N3c4ccccc4Sc4ccccc43)o2)c(C)c1	none (no result: Cav32 inh, H69AR inhibit, HUVEC prolif 384, Fibroblast inh)
Cc1ccc(Cc2nnc3n(-c4ccccc4)nc(C(=O)c4ccccc4)n3c2=O)cc1	H69AR inhibit 21
CCCC(=O)O[C@@H]1C[C@@H](C)N(C(=O)c2ccccc2)c2ccc(C)cc21	Cav32 inh -4.1
CC(O/N=C/c1ccc(OC(F)F)cc1)C(=O)Nc1cccc(S(=O)(=O)N2CCOCC2)c1 (stereo not drawn)	none (no result: Cav32 inh, H69AR inhibit, HUVEC prolif 384, Fibroblast inh)
O=C(CNC(=O)c1ccco1)OCc1cccc(Cl)c1	none
Cc1nc2ccccc2n2c(O)c(CC(=O)O)cc12	Cav32 inh -6.3
O=C(CN1CCN(c2ncccn2)CC1)N1CCN(C(c2ccccc2)c2ccccc2)CC1	none (no result: Cav32 inh, PTEN del growth, HCT116 bCat-KO)
CC1Cc2nc(SCC(=O)c3ccccc3)n(Cc3ccccc3)c(=O)c2S1 (stereo not drawn)	Cav32 inh -6.26
Cc1cc(NC(=O)c2ccc(S(=O)(=O)N3CCCC3)cc2)nc2c1c(=O)oc1ccccc12	H69AR inhibit 18 (no result: Cav32 inh)
O=C(NCC1CC1)[C@@H]1C[C@H]1[C@@H](NP(=O)(c1ccccc1)c1ccccc1)c1ccccc1	PTEN del growth 0.1, HCT116 bCat-KO 0.2 (no result: H69AR inhibit, HUVEC prolif 384, Fibroblast inh)
